The results in this text go back to ChEMBL document CHEMBL2424574, “Structure-activity relationships and pharmacophore model of a noncompetitive pyrazoline containing class of GluN2C/GluN2D selective antagonists” (J Med Chem, 2013).

For data set [1], the system named is Plasma. Put plainly: Metabolic stability in mouse plasma after 2 hrs. Format: ADME, cell-free. The method in brief: (§1)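 Stability followed in human, rat or mouse plasma over a 2-hour time course.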
Data set [2] has as its system Plasma. Description: Metabolic stability in human plasma after 2 hrs. The class given is ADME, cell-free. The method in brief: as §1
Data set [3] relates to Plasma. Description: Metabolic stability in rat plasma after 2 hrs. The class given is ADME, cell-free. The gist of the method:
as §1

Data set [4] addresses Kappa-type opioid receptor (Homo sapiens, UniProt P41145). Put plainly: Inhibition of kappa-type opioid receptor (unknown origin). The method in brief:
(§2)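 Radioligand panel screening was run through the NIMH Psychoactive Drug Screening Program with compounds at 5 µM.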

In data set [5] the target is 5-hydroxytryptamine receptor 6 (Homo sapiens, UniProt P50406). Description: Inhibition of 5HT6 receptor (unknown origin). The gist of the method: as §2
Chain of 5-hydroxytryptamine receptor 6 (P50406 whole entry): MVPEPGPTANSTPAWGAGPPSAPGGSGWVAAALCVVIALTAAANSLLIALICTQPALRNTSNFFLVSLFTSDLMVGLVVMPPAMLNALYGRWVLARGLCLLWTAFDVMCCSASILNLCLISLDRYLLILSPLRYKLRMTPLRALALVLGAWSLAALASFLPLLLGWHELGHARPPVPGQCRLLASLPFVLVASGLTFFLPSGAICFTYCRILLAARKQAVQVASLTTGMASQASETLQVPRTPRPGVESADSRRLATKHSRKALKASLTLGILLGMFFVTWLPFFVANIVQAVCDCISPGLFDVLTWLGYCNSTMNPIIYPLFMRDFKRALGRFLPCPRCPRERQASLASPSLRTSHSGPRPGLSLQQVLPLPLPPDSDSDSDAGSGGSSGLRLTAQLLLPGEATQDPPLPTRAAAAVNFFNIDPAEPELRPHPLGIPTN
For data set [6], the species on record is Rattus norvegicus. Description: Selectivity ratio of IC50 for recombinant rat GluN2B receptor to IC50 for recombinant rat GluN2D receptor. The method in brief: (§3)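 Rat GluN1 co-expressed with GluN2A, GluN2B or GluN2D in Xenopus oocytes. Two-electrode voltage clamp at −40 mV in 90 NaCl, 1 KCl, 0.5 BaCl2, 0.005 EDTA, 10 HEPES (mM), pH 7.4, 23 °C; final DMSO 0.1–0.05%. IC50s came from Hill fits to averaged composite concentration-response curves (5–24 oocytes, 2–4 frogs). Ratio is GluN2A or GluN2B IC50 over GluN2D IC50.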

Data set [7] deals with Glutamate receptor ionotropic, NMDA 2A (Rattus norvegicus, UniProt P35439+Q00959). Put plainly: Negative allosteric modulation of recombinant rat GluN2A receptor expressed in Xenopus laevis oocytes by two-electrode voltage clamp method. Format: cell-based, Oocyte. The method in brief:
(§4)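 Two-electrode voltage clamp of Xenopus oocytes expressing rat GluN1 with GluN2A, 2B, 2C or 2D. Holding potential −40 mV in recording solution (mM: 90 NaCl, 1 KCl, 0.5 BaCl2, 0.005 EDTA, 10 HEPES, pH 7.4, 23 °C). Compounds diluted from 20 mM DMSO stocks to 0.05–0.1% final DMSO. IC50 from a Hill fit to the averaged composite concentration–response curve, 5–24 oocytes from 2–4 frogs.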
In general terms: In two-electrode clamp one electrode senses voltage and the other passes current.

In data set [8] the target is Glutamate receptor ionotropic, NMDA 2B (Rattus norvegicus, UniProt P35439+Q00960). Description: Negative allosteric modulation of recombinant rat GluN2B receptor expressed in Xenopus laevis oocytes by two-electrode voltage clamp method. The class given is cell-based, Oocyte. The gist of the method: as §4
Data set [9] addresses Glutamate receptor ionotropic, NMDA 2C (Rattus norvegicus, UniProt P35439+Q00961). Description: Negative allosteric modulation of recombinant rat GluN2C receptor expressed in Xenopus laevis oocytes by two-electrode voltage clamp method. The class given is cell-based, Oocyte. The method in brief:
as §4

Data set [10] addresses Glutamate receptor ionotropic, NMDA 2D (Rattus norvegicus, UniProt P35439+Q62645). Put plainly: Negative allosteric modulation of recombinant rat GluN2D receptor expressed in Xenopus laevis oocytes by two-electrode voltage clamp method. Format: cell-based, Oocyte. The gist of the method: as §4
For data set [11], the species on record is Rattus norvegicus. Description: Selectivity ratio of IC50 for recombinant rat GluN2A receptor to IC50 for recombinant rat GluN2D receptor. The method in brief: as §3
The target of data set [12] is P2X purinoceptor 2 (Rattus norvegicus) (UniProt P49653). Description: Inhibition of rat purinergic receptor P2X subunit-2 expressed in Xenopus laevis oocytes assessed as inhibition of ATP-induced current at 3 uM by two-electrode voltage clamp method; values are per cent of control. The following applies: Oocyte.
Data set [13] deals with Glutamate receptor ionotropic, kainate 1 (Homo sapiens) (UniProt P39086). Description: Inhibition of GluK1 receptor (unknown origin) expressed in Xenopus laevis oocytes assessed as inhibition of glutamate-induced current at 3 uM by two-electrode voltage clamp method; values are per cent of control. The note with it: Oocyte.
Chain of Glutamate receptor ionotropic, kainate 1 (Homo sapiens) (P39086 whole entry): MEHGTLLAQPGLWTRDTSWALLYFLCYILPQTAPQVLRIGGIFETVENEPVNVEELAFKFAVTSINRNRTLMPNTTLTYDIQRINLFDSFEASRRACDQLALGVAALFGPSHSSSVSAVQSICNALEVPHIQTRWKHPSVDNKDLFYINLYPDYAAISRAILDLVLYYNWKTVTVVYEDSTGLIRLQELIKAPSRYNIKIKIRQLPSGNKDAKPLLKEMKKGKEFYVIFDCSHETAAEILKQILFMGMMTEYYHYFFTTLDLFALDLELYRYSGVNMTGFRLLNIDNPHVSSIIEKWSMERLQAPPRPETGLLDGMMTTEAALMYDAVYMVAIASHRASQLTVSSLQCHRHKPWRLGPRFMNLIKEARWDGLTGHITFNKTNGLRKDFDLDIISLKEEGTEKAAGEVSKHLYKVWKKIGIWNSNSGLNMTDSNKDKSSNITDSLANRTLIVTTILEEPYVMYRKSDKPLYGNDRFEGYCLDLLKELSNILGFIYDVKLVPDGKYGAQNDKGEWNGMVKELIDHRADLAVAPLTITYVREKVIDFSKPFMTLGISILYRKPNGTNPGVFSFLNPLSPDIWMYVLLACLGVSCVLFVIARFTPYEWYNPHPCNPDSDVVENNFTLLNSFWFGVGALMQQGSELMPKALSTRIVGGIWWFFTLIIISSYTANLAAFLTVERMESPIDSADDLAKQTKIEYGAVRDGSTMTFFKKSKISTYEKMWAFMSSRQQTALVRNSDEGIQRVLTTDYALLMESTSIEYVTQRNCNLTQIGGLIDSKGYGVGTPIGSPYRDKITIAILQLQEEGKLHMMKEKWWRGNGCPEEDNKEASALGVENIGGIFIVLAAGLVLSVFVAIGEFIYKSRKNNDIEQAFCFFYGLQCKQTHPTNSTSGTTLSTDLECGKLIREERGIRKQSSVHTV
The target in data set [14] is Glutamate receptor 4 (Homo sapiens) (UniProt P48058). Description: Inhibition of GluA4 receptor (unknown origin) expressed in Xenopus laevis oocytes assessed as inhibition of glutamate-induced current at 3 uM by two-electrode voltage clamp method; values are per cent of control. The following applies: Oocyte.
Data set [15] concerns the target Glutamate receptor 1 (Homo sapiens) (UniProt P42261). Description: Inhibition of GluA1 receptor (unknown origin) expressed in Xenopus laevis oocytes assessed as inhibition of glutamate-induced current at 3 uM by two-electrode voltage clamp method; values are per cent of control. The following applies: Oocyte.
The target of data set [16] is Ionotropic glutamate receptor kainate 2/5 (Homo sapiens) (UniProt Q16478+Q13002). Put plainly: Inhibition of GluK2/GluK5 receptor (unknown origin) expressed in Xenopus laevis oocytes assessed as inhibition of AMPA-induced current at 3 uM by two-electrode voltage clamp method; values are per cent of control. The note with it: Oocyte.
Data set [17] deals with Gamma-aminobutyric acid receptor subunit rho-1 (Homo sapiens) (UniProt P24046). Description: Inhibition of human GABA C receptor subunit rho-1 receptor expressed in Xenopus laevis oocytes assessed as inhibition of GABA-induced current at 3 uM by two-electrode voltage clamp method; values are per cent of control. The note with it: Oocyte.
Data set [18] concerns the target Ionotropic glutamate receptor NMDA 1/2C (Homo sapiens) (UniProt Q05586+Q14957). Description: Inhibition of GluN1/GluN2C receptor (unknown origin) expressed in Xenopus laevis oocytes assessed as inhibition of glutamate/glycine-induced current at 3 uM by two-electrode voltage clamp method; values are per cent of control. The following applies: Oocyte.
The target in data set [19] is Glutamate NMDA receptor; GRIN1/GRIN2B (Homo sapiens) (UniProt Q05586+Q13224). Put plainly: Inhibition of GluN1/GluN2B receptor (unknown origin) expressed in Xenopus laevis oocytes assessed as inhibition of glutamate/glycine-induced current at 3 uM by two-electrode voltage clamp method; values are per cent of control. The note with it: Oocyte.
For data set [20], the target named is Glycine receptor subunit alpha-1 (Homo sapiens) (UniProt P23415). Description: Inhibition of glycine receptor subunit alpha-1 (unknown origin) expressed in Xenopus laevis oocytes assessed as inhibition of glycine-induced current at 3 uM by two-electrode voltage clamp method; values are per cent of control. The following applies: Oocyte.
Chain of Glycine receptor subunit alpha-1 (Homo sapiens) (P23415 whole entry): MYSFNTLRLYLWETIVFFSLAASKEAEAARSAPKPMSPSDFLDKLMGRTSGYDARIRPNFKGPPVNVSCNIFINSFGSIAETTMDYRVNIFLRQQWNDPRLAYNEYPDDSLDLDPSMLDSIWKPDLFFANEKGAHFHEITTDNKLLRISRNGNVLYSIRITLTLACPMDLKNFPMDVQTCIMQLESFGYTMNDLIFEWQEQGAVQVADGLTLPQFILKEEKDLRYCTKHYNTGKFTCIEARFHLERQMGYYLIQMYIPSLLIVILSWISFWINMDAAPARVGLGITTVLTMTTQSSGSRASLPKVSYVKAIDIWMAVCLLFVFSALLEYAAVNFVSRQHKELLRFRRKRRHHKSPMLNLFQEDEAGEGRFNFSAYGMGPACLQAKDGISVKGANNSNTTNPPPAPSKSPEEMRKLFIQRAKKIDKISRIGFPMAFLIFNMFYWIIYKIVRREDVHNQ
In data set [21] the target is Neuronal acetylcholine receptor subunit alpha-7 (Homo sapiens) (UniProt P36544). Put plainly: Inhibition of human nicotinic acetylcholine receptor subunit alpha-7 expressed in Xenopus laevis oocytes assessed as inhibition of acetylcholine-induced current at 3 uM by two-electrode voltage clamp method; values are per cent of control. The note with it: Oocyte.
Chain of Neuronal acetylcholine receptor subunit alpha-7 (Homo sapiens) (P36544 whole entry): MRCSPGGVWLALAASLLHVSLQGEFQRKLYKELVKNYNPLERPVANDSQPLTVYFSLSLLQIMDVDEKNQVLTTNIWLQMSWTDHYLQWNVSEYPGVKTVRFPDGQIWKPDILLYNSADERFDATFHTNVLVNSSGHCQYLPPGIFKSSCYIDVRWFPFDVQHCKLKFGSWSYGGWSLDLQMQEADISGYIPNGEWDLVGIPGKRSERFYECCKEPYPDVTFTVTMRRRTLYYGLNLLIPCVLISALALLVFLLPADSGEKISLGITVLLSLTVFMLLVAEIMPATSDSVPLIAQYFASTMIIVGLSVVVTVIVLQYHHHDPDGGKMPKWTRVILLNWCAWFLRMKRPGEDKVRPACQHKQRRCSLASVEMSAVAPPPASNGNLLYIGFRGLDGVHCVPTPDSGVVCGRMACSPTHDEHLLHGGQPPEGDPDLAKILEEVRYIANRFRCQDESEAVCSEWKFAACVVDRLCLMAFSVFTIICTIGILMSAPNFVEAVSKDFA
Data set [22] concerns the target Neuronal acetylcholine receptor; alpha4/beta2 (Homo sapiens) (UniProt P17787+P43681). Description: Inhibition of human nicotinic acetylcholine receptor subunit alpha-4 beta-2 expressed in Xenopus laevis oocytes assessed as inhibition of acetylcholine-induced current at 3 uM by two-electrode voltage clamp method; values are per cent of control. The note with it: Oocyte.

The test system of a further data set is Oocyte. Description: Inhibition of gamma-aminobutyric acid receptor A […] (unknown origin) expressed in Xenopus laevis oocytes assessed as inhibition of GABA-induced current at 3 uM by two-electrode voltage clamp method; values are per cent of control. The note with it: Homo sapiens.

Chain of Glutamate receptor ionotropic, NMDA 2A (Q00959 whole entry, one chain of several): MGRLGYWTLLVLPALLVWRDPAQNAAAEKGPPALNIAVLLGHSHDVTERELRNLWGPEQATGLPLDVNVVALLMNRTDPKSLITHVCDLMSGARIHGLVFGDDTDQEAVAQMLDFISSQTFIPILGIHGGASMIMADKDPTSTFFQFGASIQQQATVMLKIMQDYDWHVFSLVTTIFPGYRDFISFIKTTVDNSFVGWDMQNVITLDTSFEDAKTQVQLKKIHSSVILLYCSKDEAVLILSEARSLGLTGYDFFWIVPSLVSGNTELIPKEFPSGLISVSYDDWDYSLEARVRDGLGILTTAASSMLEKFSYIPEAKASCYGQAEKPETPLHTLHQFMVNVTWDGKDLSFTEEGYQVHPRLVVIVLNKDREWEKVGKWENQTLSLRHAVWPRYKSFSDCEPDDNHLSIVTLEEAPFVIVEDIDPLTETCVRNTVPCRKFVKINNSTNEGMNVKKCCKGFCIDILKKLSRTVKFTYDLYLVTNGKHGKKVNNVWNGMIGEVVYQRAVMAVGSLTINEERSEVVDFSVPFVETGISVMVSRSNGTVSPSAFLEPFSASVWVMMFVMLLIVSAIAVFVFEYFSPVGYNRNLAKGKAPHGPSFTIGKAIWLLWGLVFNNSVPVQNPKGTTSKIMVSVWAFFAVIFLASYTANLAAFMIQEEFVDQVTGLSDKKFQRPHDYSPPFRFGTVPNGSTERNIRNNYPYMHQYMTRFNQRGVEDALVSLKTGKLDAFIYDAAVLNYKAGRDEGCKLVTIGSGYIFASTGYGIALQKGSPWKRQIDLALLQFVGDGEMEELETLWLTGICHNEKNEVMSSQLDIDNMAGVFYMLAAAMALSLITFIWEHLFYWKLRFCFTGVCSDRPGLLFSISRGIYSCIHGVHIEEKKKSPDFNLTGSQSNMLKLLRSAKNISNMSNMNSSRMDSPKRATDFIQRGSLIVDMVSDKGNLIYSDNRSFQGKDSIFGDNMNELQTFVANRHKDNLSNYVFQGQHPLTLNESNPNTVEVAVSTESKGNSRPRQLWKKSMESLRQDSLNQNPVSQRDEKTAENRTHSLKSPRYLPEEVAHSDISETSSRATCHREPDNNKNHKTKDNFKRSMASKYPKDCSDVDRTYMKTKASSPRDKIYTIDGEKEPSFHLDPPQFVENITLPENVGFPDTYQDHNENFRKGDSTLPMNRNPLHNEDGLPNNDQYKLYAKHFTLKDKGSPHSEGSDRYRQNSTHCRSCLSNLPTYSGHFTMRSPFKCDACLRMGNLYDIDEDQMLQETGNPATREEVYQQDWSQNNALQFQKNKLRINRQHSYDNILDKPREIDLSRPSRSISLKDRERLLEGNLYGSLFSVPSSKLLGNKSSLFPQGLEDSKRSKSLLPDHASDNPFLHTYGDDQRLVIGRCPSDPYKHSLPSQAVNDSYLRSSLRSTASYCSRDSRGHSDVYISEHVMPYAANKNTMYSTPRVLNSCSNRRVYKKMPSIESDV
Chain of Glutamate receptor ionotropic, NMDA 2D (Q62645 whole entry, one chain of several): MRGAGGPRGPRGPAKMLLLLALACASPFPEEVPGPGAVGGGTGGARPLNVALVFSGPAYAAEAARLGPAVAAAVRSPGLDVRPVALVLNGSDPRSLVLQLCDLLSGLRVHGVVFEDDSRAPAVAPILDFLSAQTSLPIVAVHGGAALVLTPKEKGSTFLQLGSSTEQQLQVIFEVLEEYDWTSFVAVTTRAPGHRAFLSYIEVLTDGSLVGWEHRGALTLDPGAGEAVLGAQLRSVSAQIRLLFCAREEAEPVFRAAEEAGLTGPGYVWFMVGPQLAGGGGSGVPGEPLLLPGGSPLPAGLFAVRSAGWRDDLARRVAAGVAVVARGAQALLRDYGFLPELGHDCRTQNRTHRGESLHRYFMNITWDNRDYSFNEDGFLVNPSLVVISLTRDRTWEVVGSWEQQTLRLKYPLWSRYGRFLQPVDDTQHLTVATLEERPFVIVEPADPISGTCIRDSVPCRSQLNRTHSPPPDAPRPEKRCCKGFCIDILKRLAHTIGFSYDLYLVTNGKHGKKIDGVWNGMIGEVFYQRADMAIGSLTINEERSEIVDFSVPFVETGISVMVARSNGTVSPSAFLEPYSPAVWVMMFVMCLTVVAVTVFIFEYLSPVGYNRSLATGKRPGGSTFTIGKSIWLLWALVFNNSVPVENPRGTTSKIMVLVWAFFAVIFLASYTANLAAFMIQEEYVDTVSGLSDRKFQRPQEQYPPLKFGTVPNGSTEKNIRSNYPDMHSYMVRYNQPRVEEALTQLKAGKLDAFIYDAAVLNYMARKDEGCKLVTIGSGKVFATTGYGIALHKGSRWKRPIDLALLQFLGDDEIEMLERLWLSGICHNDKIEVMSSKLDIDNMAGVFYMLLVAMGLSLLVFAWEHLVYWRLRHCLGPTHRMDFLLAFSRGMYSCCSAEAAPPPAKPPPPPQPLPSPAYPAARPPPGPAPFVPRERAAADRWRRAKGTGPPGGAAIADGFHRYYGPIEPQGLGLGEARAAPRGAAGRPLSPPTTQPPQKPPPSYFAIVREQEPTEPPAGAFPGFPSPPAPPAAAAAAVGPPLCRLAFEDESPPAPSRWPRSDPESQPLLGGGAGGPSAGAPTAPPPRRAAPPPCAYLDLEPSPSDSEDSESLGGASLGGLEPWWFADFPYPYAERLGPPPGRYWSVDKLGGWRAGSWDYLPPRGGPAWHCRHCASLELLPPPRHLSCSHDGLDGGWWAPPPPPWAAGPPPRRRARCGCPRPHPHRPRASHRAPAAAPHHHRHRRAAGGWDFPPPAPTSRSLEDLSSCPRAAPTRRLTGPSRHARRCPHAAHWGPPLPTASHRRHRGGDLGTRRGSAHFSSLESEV

What is called Ki is a measure of affinity in units of concentration, obtained from inhibition or displacement. Higher therefore signals a looser hold on the target. What is called IC50 is the midpoint of a concentration-inhibition curve. `O=C(O)CCC(=O)N1N=C(c2c(-c3ccc(Cl)cc3)c3ccccc3[nH]c2=O)CC1c1ccc(Cl)cc1` (racemic): the Stability result in the data set on Plasma [1], in the data set on Plasma [2] and in the data set on Plasma [3] was “Stable” in each case. The Ki in [4] and in data set [5] was more than 10 µM throughout. Moreover, the Ratio IC50 in the data set filed under Rattus norvegicus [6] was 50; in the data set filed under Rattus norvegicus [11], 48. In addition, the IC50 in [7] was determined as 21 µM; in data set [8], 22 µM; in [9] it was 0.77 µM; in data set [10] it was 0.44 µM. Besides, the residual activity in data set [12] came to 97%; in data set [13], 97%; in [14], 96%; in data set [15] it was 97%; in data set [16], 97%; in [17], 99%. In addition, the residual activity came to 21% in [18]; 79% in [19]; 101% in data set [20]; 82% in data set [21]; 79% in data set [22]; 97% with Oocyte.
As for `O=C(O)/C=C/C(=O)N1N=C(c2c(-c3ccc(Br)cc3)c3ccccc3[nH]c2=O)CC1c1ccc(Cl)cc1` (racemic), the Stability entry in the data set with Plasma [1], in the data set on Plasma [2] and with Plasma [3] was “Stable” in each case. Further, the Ki in data set [4] and in data set [5] was more than 10 µM each time. The Ratio IC50 is 63 in the data set filed under Rattus norvegicus [6] and 23 in the data set filed under Rattus norvegicus [11]. Moreover, the IC50 in data set [7] was 4.3 µM; in data set [8], 12 µM; in data set [9], 0.2 µM; in data set [10] it was 0.19 µM. Besides, the residual activity in [12] stood at 96%; in data set [13], 100%; in data set [14], 97%; in data set [15], 99%; in [16], 95%; in data set [17] it was 97%. For the same compound, the residual activity in [18] worked out at 26%; in data set [19], 98%; in [20], 99%; in data set [21], 64%; in [22], 82%; in the data set with Oocyte it was 95%.
